{
  "source": "paper PMC7993274",
  "about": "(Clinical and Translational Science, 2020)",
  "key": {"[1]": {"system": "sodium/Na+ taurocholate co‐transporting polypeptide", "settings": "cited from earlier work"}, "[2]": {"experiment": "Clinical laboratory parameters, vital signs, ECG and overall safety", "format": "in vivo, human", "method_in_brief": "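Double-blind, placebo-controlled study in healthy men and nonchildbearing women aged 18–55 y. The SAD period gave one fasted oral dose; the MAD period gave fed dosing q.d. for 10 days, plus a separate b.i.d. cohort. TEAEs, serious AEs and discontinuation AEs were monitored ≥28 days after the last dose. Vital signs, physical exam, 12-lead ECG, hematology, clinical chemistry and urinalysis were also recorded. Data summarized descriptively.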"}, "[3]": {"experiment": "Plasma PK, single ascending dose", "format": "in vivo, human", "settings": "for t1/2: arithmetic mean (SD); for AUCinf (dn) / Cmax (dn): dose normalized; for AUCinf (dn) / Cmax (dn) / AUCinf / Cmax: geometric mean (CV %); for Tmax: median (range)", "method_in_brief": "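Healthy volunteers were randomized 3:1 to test compound or placebo, given as a single oral dose of 3–1,600 mg (tablets; suspension for 3 mg) after an overnight fast of ≥8 h. Plasma was sampled predose and at 0.5–72 h. Assay LLOQ was 1 ng/mL. Parameters came from noncompartmental analysis, were dose-normalized to 1 mg, and were reported as geometric mean (CV), with Tmax excepted.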"}, "MRP2": {"system": "MRP2", "settings": "cited from earlier work"}, "[4]": {"experiment": "Plasma PK, multiple ascending dose", "format": "in vivo, human", "settings": "for AUCτ (dn) / Cmax (dn): dose normalized"}, "[5]": {"settings": "SAD 1,600 mg single dose fasted"}, "[6]": {"settings": "MAD day 1 fed 30 mg q.d., geometric mean (CV %)"}, "[7]": {"settings": "MAD day 1 fed 100 mg q.d., geometric mean (CV %)"}},
  "data": [
    {"smiles": "Cn1cc(-c2cn3nccc3c(-c3cnn([C@]4(CC#N)C[C@@H](C#N)C4)c3)n2)cn1", "note": "[PF‐06826647]", "values": [
      {"measurement": "inhibition of sodium/Na+ taurocholate co‐transporting polypeptide", "setting": "[1]", "value": "minimal inhibition"},
      {"measurement": "increase in median platelet count from baseline", "setting": "[2]; SAD 1,600 mg (placebo: 6% decrease)", "value": 28, "unit": "%"},
      {"measurement": "changes in lipid parameters (LDL, HDL, total cholesterol)", "setting": "[2]; SAD and MAD treatment groups", "value": "small, and similar to those observed in the placebo group"},
      {"measurement": "intensity of TEAEs", "setting": "[2]; all TEAEs", "value": "mild in intensity"},
      {"measurement": "lymphocyte counts", "setting": "[2]; assessment period", "value": "No clinically meaningful changes"},
      {"measurement": "neutrophil counts", "setting": "[2]; assessment period", "value": "No clinically meaningful changes"},
      {"measurement": "events of acne or aphthous ulcers", "setting": "[2]; either treatment period", "value": "No events of acne or aphthous ulcers were reported"},
      {"measurement": "serum cystatin C, serum creatinine‐based and cystatin C‐based eGFR", "setting": "[2]; human, in vivo", "value": "No clinically meaningful changes"},
      {"measurement": "vital signs, ECG parameters, physical examination", "setting": "[2]; human, in vivo", "value": "No clinically significant findings"},
      {"measurement": "platelet counts", "setting": "[2]; participants receiving PF‐06826647", "value": "remained within the normal range"},
      {"measurement": "tolerability", "setting": "[2]; single ≤ 1,600 mg, multiple ≤ 1,200 mg q.d., 200 mg b.i.d., 10‐day dosing", "value": "well‐tolerated"},
      {"measurement": "serum creatinine increase from baseline", "setting": "[2]; some participants, isolated timepoints", "value": "up to 0.3 mg/dL"},
      {"measurement": "participants with gastrointestinal AEs", "setting": "[2]; whole study, three participants", "value": 4, "unit": "%"},
      {"measurement": "t1/2", "setting": "[3]; SAD 3 mg single dose fasted", "value": "3.6 (1.3) hour"},
      {"measurement": "AUCinf (dn)", "setting": "[3]; SAD 3 mg single dose fasted", "value": "15.9 (59) ng.hour/mL/mg"},
      {"measurement": "Cmax (dn)", "setting": "[3]; SAD 3 mg single dose fasted", "value": "2.6 (38) ng/mL/mg"},
      {"measurement": "AUCinf", "setting": "[3]; SAD 3 mg single dose fasted", "value": "47.6 (59) ng.hour/mL"},
      {"measurement": "Cmax", "setting": "[3]; SAD 3 mg single dose fasted", "value": "7.8 (38) ng/mL"},
      {"measurement": "Tmax", "setting": "[3]; SAD 3 mg single dose fasted", "value": "2.0 (1.0–2.0) hour"},
      {"measurement": "t1/2", "setting": "[3]; SAD 10 mg single dose fasted", "value": "6.0 (1.9) hour"},
      {"measurement": "AUCinf (dn)", "setting": "[3]; SAD 10 mg single dose fasted", "value": "36.9 (67) ng.hour/mL/mg"},
      {"measurement": "Cmax (dn)", "setting": "[3]; SAD 10 mg single dose fasted", "value": "4.7 (35) ng/mL/mg"},
      {"measurement": "AUCinf", "setting": "[3]; SAD 10 mg single dose fasted", "value": "369.3 (67) ng.hour/mL"},
      {"measurement": "Cmax", "setting": "[3]; SAD 10 mg single dose fasted", "value": "47.1 (35) ng/mL"},
      {"measurement": "Tmax", "setting": "[3]; SAD 10 mg single dose fasted", "value": "2.0 (1.0–4.0) hour"},
      {"measurement": "t1/2", "setting": "[3]; SAD 30 mg single dose fasted", "value": "19.7 (9.5) hour"},
      {"measurement": "AUCinf (dn)", "setting": "[3]; SAD 30 mg single dose fasted", "value": "28.3 (41) ng.hour/mL/mg"},
      {"measurement": "Cmax (dn)", "setting": "[3]; SAD 30 mg single dose fasted", "value": "2.6 (34) ng/mL/mg"},
      {"measurement": "AUCinf", "setting": "[3]; SAD 30 mg single dose fasted", "value": "848.4 (40) ng.hour/mL"},
      {"measurement": "Cmax", "setting": "[3]; SAD 30 mg single dose fasted", "value": "77.9 (34) ng/mL"},
      {"measurement": "Tmax", "setting": "[3]; SAD 30 mg single dose fasted", "value": "2.0 (1.0–4.0) hour"},
      {"measurement": "t1/2", "setting": "[3]; SAD 100 mg single dose fasted", "value": "38.8 (36.0) hour"},
      {"measurement": "AUCinf (dn)", "setting": "[3]; SAD 100 mg single dose fasted", "value": "15.8 (42) ng.hour/mL/mg"},
      {"measurement": "Cmax (dn)", "setting": "[3]; SAD 100 mg single dose fasted", "value": "1.7 (55) ng/mL/mg"},
      {"measurement": "AUCinf", "setting": "[3]; SAD 100 mg single dose fasted", "value": "1,582.0 (42) ng.hour/mL"},
      {"measurement": "Cmax", "setting": "[3]; SAD 100 mg single dose fasted", "value": "166.8 (55) ng/mL"},
      {"measurement": "Tmax", "setting": "[3]; SAD 100 mg single dose fasted", "value": "2.0 (2.0–6.0) hour"},
      {"measurement": "t1/2", "setting": "[3]; SAD 400 mg single dose fasted", "value": "16.3 (9.3) hour"},
      {"measurement": "AUCinf (dn)", "setting": "[3]; SAD 400 mg single dose fasted", "value": "7.6 (65) ng.hour/mL/mg"},
      {"measurement": "Cmax (dn)", "setting": "[3]; SAD 400 mg single dose fasted", "value": "1.0 (62) ng/mL/mg"},
      {"measurement": "AUCinf", "setting": "[3]; SAD 400 mg single dose fasted", "value": "3,056.0 (65) ng.hour/mL"},
      {"measurement": "Cmax", "setting": "[3]; SAD 400 mg single dose fasted", "value": "404.8 (62) ng/mL"},
      {"measurement": "Tmax", "setting": "[3]; SAD 400 mg single dose fasted", "value": "2.0 (0.5–4.0) hour"},
      {"measurement": "t1/2", "setting": "[3]; [5]", "value": "22.2 (24.6) hour"},
      {"measurement": "AUCinf (dn)", "setting": "[3]; [5]", "value": "7.4 (25) ng.hour/mL/mg"},
      {"measurement": "Cmax (dn)", "setting": "[3]; [5]", "value": "0.8 (25) ng/mL/mg"},
      {"measurement": "AUCinf", "setting": "[3]; [5]", "value": "11,790.0 (25) ng.hour/mL"},
      {"measurement": "Cmax", "setting": "[3]; [5]", "value": "1,218.0 (25) ng/mL"},
      {"measurement": "Tmax", "setting": "[3]; [5]", "value": "2.0 (0.5–4.0) hour"},
      {"measurement": "dose proportionality of AUCinf and Cmax", "setting": "[3]; SAD doses of 3–10 mg", "value": "greater than dose‐proportional"},
      {"measurement": "dose proportionality of AUCinf and Cmax", "setting": "[3]; SAD doses of 10–400 mg", "value": "less than dose‐proportional"},
      {"measurement": "dose proportionality of AUCinf and Cmax", "setting": "[3]; SAD doses of 400–1,600 mg", "value": "dose‐proportional"},
      {"measurement": "median Tmax", "setting": "[3]; fasted state, SAD, overall", "value": 2, "unit": "h"},
      {"measurement": "inhibition of transporter protein MRP2", "setting": "MRP2", "value": "minimal inhibition"},
      {"measurement": "dose proportionality of AUCτ and Cmax", "setting": "[4]; MAD 30–400 mg q.d.", "value": "less‐than‐dose‐proportional"},
      {"measurement": "dose proportionality of AUCτ and Cmax", "setting": "[4]; MAD 400–1,200 mg q.d.", "value": "dose‐proportional"},
      {"measurement": "AUCτ (dn)", "setting": "[4]; [6]", "value": "22.1 (25) ng.hour/mL/mg"},
      {"measurement": "Cmax (dn)", "setting": "[4]; [6]", "value": "2.8 (24) ng/mL/mg"},
      {"measurement": "AUCτ", "setting": "[4]; [6]", "value": "662.8 (25) ng.hour/mL"},
      {"measurement": "Cmax", "setting": "[4]; [6]", "value": "83.5 (24) ng/mL"},
      {"measurement": "Tmax", "setting": "[4]; MAD day 1 fed 30 mg q.d., median (range)", "value": "3.0 (2.0–6.0) hour"},
      {"measurement": "AUCτ (dn)", "setting": "[4]; [7]", "value": "18.0 (23) ng.hour/mL/mg"},
      {"measurement": "Cmax (dn)", "setting": "[4]; [7]", "value": "2.7 (20) ng/mL/mg"},
      {"measurement": "AUCτ", "setting": "[4]; [7]", "value": "1,803.0 (23) ng.hour/mL"}
    ]}
  ]
}
